Here are results for 36 sequences from the array DNA melting data of Ke et al. (doi:10.1101/2024.01.08.574731).

Data set [1] can be described thus: folding enthalpy; higher = less favourable; fluorescence melt of hairpins on a sequencing array, two-state fit. To be noted: sodium 0.088 M. In short, it runs like this: (§1)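 Folding enthalpy and melting temperature were estimated with bootstrapped two-state fits and combined across four replicates by inverse-variance weighting, with fitted temperatures raised by 9.35 °C to match UV melts. The data were Cy3 fluorescence of library hairpins, with annealed Cy3 and quencher oligos, on a sequenced MiSeq flow cell in 50 mM Na-HEPES pH 8.0, 25 mM NaCl, imaged in 2.5 °C steps up to 60 °C and normalised to pre-quench Cy3 and control constructs.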

A short description of data set [2]: melting temperature; fluorescence melt of hairpins on a sequencing array, two-state fit, raised by 9.35 °C to match UV melts. To be noted: sodium 0.088 M. Put shortly: as §1

As to GTGGCCGAAAGGCGGCAC ((((((....)))..))), the folding enthalpy in data set [1] is -13.8 kcal/mol. In addition, the Tm in data set [2] stood at 46.7 °C.
In the same order, the values of GTGGCCGAAAGGCTCAC ((((((....))).))) are -16.2 kcal/mol and 54.9 °C.
For GTGGCCGGAAACAGCCAC (((((.(....).))))) the same measures were -47.6 kcal/mol and 54.5 °C.
For the sequence GTGGCGCCGAAAGGCCAC (((..(((....)))))), in data set [1], the folding enthalpy is -13.8 kcal/mol. For the same sequence, the Tm in data set [2] amounted to 57.8 °C.
With GTGGCGGGAAACCGTCGC (.(.(((....))).).), the folding enthalpy in data set [1] was -24.9 kcal/mol. For the same sequence, the Tm in data set [2] amounted to 50.5 °C.
Consider GTGGCGTCGAAAGACCAC (((..(((....)))))), for which the folding enthalpy in data set [1] is -12.9 kcal/mol. Moreover, the Tm in data set [2] amounted to 44.5 °C.
In the case of GTGGGCGAAAGCCCCCAC ((((((....)))..))), the folding enthalpy in data set [1] is -7.28 kcal/mol. In data set [2], the Tm was found to be 38.7 °C.
Take GTGGGCGAAAGCCCTCAC ((((((....)))..))): in data set [1], the folding enthalpy is -8.43 kcal/mol. For the same sequence, in data set [2], the Tm worked out at 39.5 °C.
As to GTGGGCGAAAGCCGCCAC ((((((....)))..))), the folding enthalpy in data set [1] was -13.3 kcal/mol. Also, the Tm in data set [2] was found to be 42.3 °C.
For GTGGGCGAAAGCCTCAC ((((((....))).))) the same measures were -15.5 kcal/mol and 51.9 °C.
In the same order, the values of GTGGGCGAAAGCCTGCAC ((((((....)))..))) are -12.4 kcal/mol and 45.3 °C.
For the sequence GTGGTACGAAAGTACAC (((.(((....)))))), the folding enthalpy in data set [1] was -15 kcal/mol. For the same sequence, the Tm in data set [2] was found to be 49.7 °C.
GTGGTAGGAAACTATCAC (((.(((....))).))): in data set [1], the folding enthalpy was -28.4 kcal/mol. In data set [2], the Tm came out at 44.4 °C.
In the same order, the values of GTGGTCCGAAAGGACAC (((.(((....)))))) are -12.8 kcal/mol and 53.2 °C.
As for GTGGTCGAAAGACATCAC ((((((....)))..))), the folding enthalpy in data set [1] is -14.3 kcal/mol. The Tm in data set [2] worked out at 34.2 °C.
On to GTGGTCGAAAGACGACAC ((((((....)))..))), for which the folding enthalpy in data set [1] was -15.4 kcal/mol. Also, the Tm in data set [2] was 47.2 °C.
GTGGTCGAAAGACGTCAC ((((((....)))..))): the folding enthalpy in data set [1] is -13.5 kcal/mol. For the same sequence, the Tm in data set [2] was found to be 36.2 °C.
Take GTGGTCGAAAGACTGCAC ((((((....)))..))): in data set [1], the folding enthalpy is -14.7 kcal/mol. Besides, the Tm in data set [2] was found to be 40.8 °C.
Take GTGGTCGGAAACAACCAC (((((.(....).))))): in data set [1], the folding enthalpy was -29.4 kcal/mol. Also, the Tm in data set [2] stood at 45.4 °C.
For the sequence GTGGTCGGAAACGACTGC (..((((....))))..), the folding enthalpy in data set [1] is -14.3 kcal/mol. Moreover, the Tm in data set [2] worked out at 49.5 °C.
Take GTGGTCGGAAACGATCAC (((.(((....))).))): the folding enthalpy in data set [1] is -44.6 kcal/mol. The Tm in data set [2] amounted to 55.7 °C.
GTGGTGACGAAAGTCCAC (((..(((....)))))): in data set [1], the folding enthalpy was -19 kcal/mol. Moreover, the Tm in data set [2] stood at 45.6 °C.
Consider GTGGTTGCGAAAGCACAC (((..(((....)))))), for which, in data set [1], the folding enthalpy was -15.6 kcal/mol. The Tm in data set [2] came out at 42.7 °C.
With GTGTAAACGAAAGTTCAC (((..(((....)))))), the folding enthalpy in data set [1] is -18 kcal/mol. Also, in data set [2], the Tm was 33.7 °C.
As for GTGTAACGAAAGTTCCAC (((.(((....))).))), the folding enthalpy in data set [1] is -22.6 kcal/mol. In addition, the Tm in data set [2] amounted to 38.9 °C.
For GTGTACACGAAAGTGCAC (((..(((....)))))) the same measures were -19 kcal/mol and 47.1 °C.
Consider GTGTACCGAAAGGTTCAC (((.(((....))).))), for which the folding enthalpy in data set [1] is -35.8 kcal/mol. In data set [2], the Tm stood at 53.1 °C.
In the case of GTGTACGAAAGTACAC ((((((....)))))), the folding enthalpy in data set [1] was -29.7 kcal/mol. Also, in data set [2], the Tm was 69.1 °C.
In the case of GTGTACGAAAGTACCAC ((((((....))).))), the folding enthalpy in data set [1] is -13.3 kcal/mol. In addition, in data set [2], the Tm was found to be 44.4 °C.
As to GTGTACGAAAGTACCCAC ((((((....)))..))), the folding enthalpy in data set [1] was -10.3 kcal/mol. Further, the Tm in data set [2] came out at 31.9 °C.
For GTGTACGAAAGTACTCAC ((((((....)))..))), the folding enthalpy in data set [1] was -11.4 kcal/mol. In addition, in data set [2], the Tm turned out to be 35.7 °C.
In the case of GTGTACGAAAGTATCAC ((((((....))).))), in data set [1], the folding enthalpy was -22.8 kcal/mol. For the same sequence, the Tm in data set [2] worked out at 43.6 °C.
For GTGTACGCGAAAGCGCAC (((..(((....)))))) the same measures were -16.7 kcal/mol and 48.9 °C.
As to GTGTACGGAAACACACAC ((((..(....)..)))), in data set [1], the folding enthalpy was -12.6 kcal/mol. In data set [2], the Tm was determined as 31.9 °C.
In the same order, the values of GTGTACTCGAAAGAGCAC (((..(((....)))))) are -21.8 kcal/mol and 43.5 °C.
Consider GTGTAGCCGAAAGGCCAC (((..(((....)))))), for which the folding enthalpy in data set [1] was -17.3 kcal/mol. Besides, in data set [2], the Tm came to 47 °C.
